Data from ChEMBL document CHEMBL1138602, “Discovery of sodium 6-[(5-chloro-2-{[(4-chloro-2-fluorophenyl)methyl]oxy}phenyl)methyl]-2-pyridinecarboxylate (GSK269984A) an EP(1) receptor antagonist for the treatment of inflammatory pain” (Bioorg Med Chem Lett, 2009).

What was measured:
[1] = Lipophilicity, log D at pH 7.4; format: physicochemical; settings: buffer
Hepatocyte = assay: Intrinsic clearance in human hepatocytes measured per gram of liver at 0.54 to 0.7 X 10^6 cells/ml cell density; format: ADME, cell-based
Procedure, shortened: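 Intrinsic clearance in hepatocytes expressed as mL/min/g liver. Cell densities were 0.15–0.2 × 10^6 cells/mL or 0.54–0.7 × 10^6 cells/mL.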

Thromboxane A2 receptor = target: T1, Thromboxane A2 receptor (Homo sapiens, UniProt P21731); assay: Inhibition of TP receptor
T1 sequence (P21731 whole entry): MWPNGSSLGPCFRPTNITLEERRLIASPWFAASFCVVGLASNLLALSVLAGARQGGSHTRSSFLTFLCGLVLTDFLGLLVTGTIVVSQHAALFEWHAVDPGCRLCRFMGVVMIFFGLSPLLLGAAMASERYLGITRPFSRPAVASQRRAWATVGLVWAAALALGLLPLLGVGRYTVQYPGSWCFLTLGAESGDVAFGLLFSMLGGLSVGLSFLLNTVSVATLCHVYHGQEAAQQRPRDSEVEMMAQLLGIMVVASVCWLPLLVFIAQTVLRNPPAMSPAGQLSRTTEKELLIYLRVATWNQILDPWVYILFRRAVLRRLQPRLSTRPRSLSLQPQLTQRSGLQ

[2] = target: T2, Prostaglandin E2 receptor EP1 subtype (Homo sapiens, UniProt P34995); assay: Antagonist activity at human recombinant EP1 receptor expressed in CHO cells assessed as luciferase activity by Schild assay; format: functional, cell-based; settings: read-out: pA2 (converted)
T2 sequence (P34995 whole entry): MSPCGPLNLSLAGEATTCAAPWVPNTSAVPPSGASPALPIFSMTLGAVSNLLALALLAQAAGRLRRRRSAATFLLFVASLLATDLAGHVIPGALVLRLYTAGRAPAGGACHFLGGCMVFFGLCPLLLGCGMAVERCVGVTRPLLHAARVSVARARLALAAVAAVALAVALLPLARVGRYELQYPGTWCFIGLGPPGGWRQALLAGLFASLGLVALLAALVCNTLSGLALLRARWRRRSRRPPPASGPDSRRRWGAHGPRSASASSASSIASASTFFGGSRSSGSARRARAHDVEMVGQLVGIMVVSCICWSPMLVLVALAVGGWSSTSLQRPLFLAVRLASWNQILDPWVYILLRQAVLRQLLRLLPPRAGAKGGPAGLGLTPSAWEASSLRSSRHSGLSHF

[3] = Oral bioavailability in Beagle dog at 3 mg/kg; format: ADME, organism-based, Canis lupus familiaris; settings: in vivo
Procedure, shortened: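 Single oral dose of 3 mg/kg in 1% (w/v) methylcellulose vehicle. Rats were male Sprague-Dawley; dogs were beagle. Bioavailability (Fpo) determined.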

Cytochrome P450 2D6 = Cytochrome P450 2D6 (Homo sapiens, UniProt P10635); assay: Inhibition of human CYP2D6; format: ADME
Cytochrome P450 2D6, sequence (P10635 whole entry): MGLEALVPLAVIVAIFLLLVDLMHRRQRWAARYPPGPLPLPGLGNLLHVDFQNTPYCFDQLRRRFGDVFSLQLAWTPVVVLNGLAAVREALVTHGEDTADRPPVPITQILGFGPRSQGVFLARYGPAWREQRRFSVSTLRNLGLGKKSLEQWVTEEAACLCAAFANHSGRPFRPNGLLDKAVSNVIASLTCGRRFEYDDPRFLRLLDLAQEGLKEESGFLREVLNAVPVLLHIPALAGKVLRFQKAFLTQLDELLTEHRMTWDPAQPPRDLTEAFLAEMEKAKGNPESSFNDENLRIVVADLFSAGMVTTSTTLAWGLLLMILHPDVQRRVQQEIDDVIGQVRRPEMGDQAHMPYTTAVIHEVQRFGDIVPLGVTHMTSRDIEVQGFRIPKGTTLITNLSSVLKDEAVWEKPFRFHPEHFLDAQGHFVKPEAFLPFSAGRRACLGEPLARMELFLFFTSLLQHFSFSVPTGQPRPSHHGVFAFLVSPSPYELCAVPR
Procedure, shortened: (§1)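 Inhibition of metabolism of fluorometric substrates (Cypex protocol); IC50 values are the mean of three experiments ± standard deviation.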

[4] = Drug level in blood of complete Freund's adjuvant-induced rat inflammatory pain model at 3 mg/kg, po administered after 23 hrs of adjuvant challenge measured after 1 hr; format: ADME, organism-based; parameters: dose 3 mg/kg, route oral; settings: read-out: Drug uptake
Procedure, shortened: (§2)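 CFA rat study: oral doses of 1, 3 or 10 mg/kg given 23 h after intraplantar adjuvant, samples 1 h post-dose. Blood values are the mean from seven animals. Brain values are the mean from three animals.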

[5] = Drug level in blood of complete Freund's adjuvant-induced rat inflammatory pain model at 1 mg/kg, po administered after 23 hrs of adjuvant challenge measured after 1 hr; format: ADME, organism-based; parameters: dose 1 mg/kg, route oral; settings: read-out: Drug uptake; procedure, shortened: as §2
Cytochrome P450 2C19 = Cytochrome P450 2C19 (Homo sapiens, UniProt P33261); assay: Inhibition of human CYP2C19; format: ADME; procedure, shortened: as §1
Cytochrome P450 2C19, sequence (P33261 whole entry, the tested form may be a part): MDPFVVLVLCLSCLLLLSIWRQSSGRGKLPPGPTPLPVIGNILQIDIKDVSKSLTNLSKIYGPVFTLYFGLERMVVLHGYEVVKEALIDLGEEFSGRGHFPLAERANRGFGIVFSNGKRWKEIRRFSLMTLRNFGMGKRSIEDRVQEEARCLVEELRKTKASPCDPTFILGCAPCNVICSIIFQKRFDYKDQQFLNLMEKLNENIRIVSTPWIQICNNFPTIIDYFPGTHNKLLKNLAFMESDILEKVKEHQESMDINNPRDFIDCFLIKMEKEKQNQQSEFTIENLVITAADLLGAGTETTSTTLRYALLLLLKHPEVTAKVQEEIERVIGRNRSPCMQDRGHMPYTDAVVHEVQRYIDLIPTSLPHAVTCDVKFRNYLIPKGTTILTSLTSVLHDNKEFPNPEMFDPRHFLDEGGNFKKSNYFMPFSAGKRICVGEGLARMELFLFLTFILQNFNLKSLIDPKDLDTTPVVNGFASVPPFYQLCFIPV

[6] = Drug level in rat brain at 0.5 mg/kg/hr administered by infusion for 1 hrs; format: ADME, organism-based; settings: intravenous, read-out: Drug uptake
Procedure, shortened: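 Rat given a 1 h infusion; blood and brain concentrations measured.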

[7] = Ratio of drug level in brain to blood in complete Freund's adjuvant-induced rat inflammatory pain model at 3 mg/kg, po administered after 23 hrs of adjuvant challenge measured after 1 hr; format: ADME, organism-based; parameters: dose 3 mg/kg, route oral; settings: brain and blood
Procedure, shortened: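 Rat CFA inflammatory pain model: oral dosing at 1, 3 or 10 mg/kg 23 h after intraplantar adjuvant; blood and brain sampled 1 h post-dose from the same animal; Br:Bl ratio is the mean from three animals.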

[8] = target: T3, Prostaglandin E2 receptor EP3 subtype (Homo sapiens, UniProt P43115); assay: Inhibition of EP3 receptor by FLIPR assay
T3 sequence (P43115 whole entry): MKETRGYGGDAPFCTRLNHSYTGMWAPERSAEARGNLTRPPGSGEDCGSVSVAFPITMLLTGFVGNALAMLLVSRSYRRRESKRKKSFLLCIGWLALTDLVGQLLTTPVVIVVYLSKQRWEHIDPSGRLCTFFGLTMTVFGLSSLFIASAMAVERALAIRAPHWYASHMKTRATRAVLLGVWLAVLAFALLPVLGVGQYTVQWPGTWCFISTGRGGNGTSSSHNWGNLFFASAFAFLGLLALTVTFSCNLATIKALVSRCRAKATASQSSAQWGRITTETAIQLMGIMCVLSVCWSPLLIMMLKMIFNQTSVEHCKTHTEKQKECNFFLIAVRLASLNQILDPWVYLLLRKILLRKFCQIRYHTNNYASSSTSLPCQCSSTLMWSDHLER

[9] = Clearance in cynomolgus monkey blood at 1 mg/kg administered by intravenous infusion for 1 hr; format: ADME, organism-based, Macaca fascicularis; parameters: dose 1 mg/kg, route intravenous
Procedure, shortened: (§3)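 Intravenous administration as a 1 h infusion of a 1 mg/kg dose. Rats were male Sprague-Dawley; dogs were beagle; monkeys were cynomolgus. Blood clearance, Vss and half-life determined.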

[10] = target: Prostaglandin E2 receptor EP2 subtype (Homo sapiens, UniProt P43116); assay: Inhibition of EP2 receptor
Prostaglandin E2 receptor EP2 subtype, sequence (P43116 whole entry): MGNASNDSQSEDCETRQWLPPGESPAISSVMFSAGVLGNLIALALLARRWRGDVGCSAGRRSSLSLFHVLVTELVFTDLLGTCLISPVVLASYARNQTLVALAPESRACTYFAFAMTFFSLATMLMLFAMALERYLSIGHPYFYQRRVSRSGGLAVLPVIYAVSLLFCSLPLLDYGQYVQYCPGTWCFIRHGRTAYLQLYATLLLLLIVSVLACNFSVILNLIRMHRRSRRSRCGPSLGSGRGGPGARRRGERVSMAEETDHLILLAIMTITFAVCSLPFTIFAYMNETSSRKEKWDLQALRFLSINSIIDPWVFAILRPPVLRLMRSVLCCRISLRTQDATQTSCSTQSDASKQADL

[11] = Permeability from apical to basolateral side of dog MDCK2 cells over expressing MDR1 after 1 hr; format: ADME, cell-based, Canis lupus familiaris, MDCK-II; settings: MDCK-MDR1, read-out: permeability
Procedure, shortened: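 MDCKII-MDR1 Pgp permeability assay; apical-to-basolateral Pexact permeability in nm/s, with efflux ratio also determined.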

[12] = Ratio of drug level in brain to blood of rat at 0.5 mg/kg/hr administered by infusion for 1 hrs; settings: brain and blood, intravenous
Cytochrome P450 3A4 = Cytochrome P450 3A4 (Homo sapiens, UniProt P08684); assay: Inhibition of human CYP3A4; format: ADME; procedure, shortened: as §1
Cytochrome P450 3A4, sequence (P08684 whole entry, the tested form may be a part): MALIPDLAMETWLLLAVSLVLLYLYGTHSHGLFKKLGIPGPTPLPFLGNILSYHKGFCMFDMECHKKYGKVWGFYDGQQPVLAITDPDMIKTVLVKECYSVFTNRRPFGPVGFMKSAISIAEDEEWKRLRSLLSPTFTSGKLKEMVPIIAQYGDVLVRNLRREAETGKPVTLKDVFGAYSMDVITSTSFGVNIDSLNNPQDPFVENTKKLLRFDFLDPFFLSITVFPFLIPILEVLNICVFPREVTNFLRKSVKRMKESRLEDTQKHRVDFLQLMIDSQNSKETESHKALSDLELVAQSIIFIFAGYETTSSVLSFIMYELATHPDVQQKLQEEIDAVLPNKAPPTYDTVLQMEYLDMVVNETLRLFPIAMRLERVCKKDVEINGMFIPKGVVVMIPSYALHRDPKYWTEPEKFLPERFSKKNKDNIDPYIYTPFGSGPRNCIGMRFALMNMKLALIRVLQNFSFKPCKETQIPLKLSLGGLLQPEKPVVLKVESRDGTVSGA

[13] = Drug level in mouse blood at 0.5 mg/kg/hr administered by infusion for 12 hrs; format: ADME, organism-based; settings: intravenous, read-out: Drug uptake
Procedure, shortened: (§4)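 Steady-state 12 h infusion at 5 mL/kg/h to reach a target dose of 0.5 mg/kg/h; blood and brain concentrations measured. Data are the mean from three animals.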

[14] = Drug level in Landrace pig blood at 0.5 mg/kg/hr administered by infusion for 1 hrs; format: ADME, organism-based, Sus scrofa; settings: intravenous, read-out: Drug uptake
Procedure, shortened: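 Landrace pig given a 1 h infusion; blood and brain concentrations measured in a single animal.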

[15] = Ratio of drug level in brain to blood in complete Freund's adjuvant induced rat inflammatory pain model at 3 mg/kg, po bid for 5 days measured after 1 hr on day 5
[16] = Solubility in FaSSIF after 0.5 hrs; format: physicochemical
Procedure, shortened: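 Solubility determined in water, FaSSIF and FeSSIF, all read at the 0.5 h time point.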

[17] = Drug level in rat brain at 0.5 mg/kg/hr administered by infusion for 12 hrs; format: ADME, organism-based; settings: intravenous, read-out: Drug uptake; procedure, shortened: as §4
[18] = Half life in cynomolgus monkey at 1 mg/kg administered by intravenous infusion for 1 hr; format: ADME, organism-based, Macaca fascicularis; parameters: dose 1 mg/kg, route intravenous; settings: in vivo; procedure, shortened: as §3

logD [1]: 2.1 | CL (Hepatocyte): 0.7 mL/min/g | Ki (Thromboxane A2 receptor): 10 nM | Kb [2]: 7.94 nM | bioavailability [3]: 39% | IC50 (Cytochrome P450 2D6): > 100 µM | concentration at 1 h [4]: 415 nM | concentration at 1 h [5]: 144 nM | IC50 (Cytochrome P450 2C19): 85 µM | concentration at 1 h [6]: 374 nM | Kp at 1 h [7]: 0.37 | pKi [8]: 5.9 | clearance [9]: 41 mL/min/kg | IC50 [10]: 1580 nM | Papp A→B at 1 h [11]: 70 ×10⁻⁶ cm/s | Kp at 1 h [12]: 0.21 | IC50 (Cytochrome P450 3A4): ≥ 100 µM | concentration at 12 h [13]: 199 nM | concentration at 1 h [14]: 2300 nM | Kp at 1 hr [15]: 0.34 | solubility at 0.5 h [16]: 60 µg/mL | concentration at 12 h [17]: 225 nM | half-life [18]: 36 min
Compound: O=C([O-])c1cccc(Cc2cc(Cl)ccc2OCc2ccc(Cl)cc2F)n1.[Na+]
